# Experimental data reported in ChEMBL document CHEMBL3856209, “Novel pyrazolopyridine derivatives as potential angiogenesis inhibitors: Synthesis, biological evaluation and transcriptome-based mechanistic analysis” (Eur J Med Chem, 2016).
# Key:
# Assay type in all cases: functional, Homo sapiens
# [1] = system: HUVEC; assay: Effect on CKS2 gene expression in serum-starved HUVEC after 6 hrs by microarray analysis relative to control
# In short: (§1)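 Confluent, serum-starved HUVEC (pooled from 3–5 donors, passage ≤4) treated with 2 μM compound or vehicle with 2.5% FBS for 6 h or 24 h. Total RNA hybridized to Illumina Human-HT12 arrays. Data were background-corrected, vst-transformed and rsn-normalized. Hits called by moderated paired t-test versus DMSO-treated cells, p < 0.05 and log2 fold change >|0.5|.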
# [2] = system: HUVEC; assay: Effect on SPDL1 gene expression in serum-starved HUVEC after 6 hrs by microarray analysis relative to control
# [3] = system: HUVEC; assay: Effect on DKK1 gene expression in serum-starved HUVEC after 24 hrs by microarray analysis relative to control
# In short: (§2)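 Confluent serum-starved HUVEC (primary, pooled from 3–5 donors, passage ≤4) treated with 2 μM compound or DMSO vehicle in 2.5% FBS for 6 h or 24 h. Total RNA hybridized to Illumina Human-HT12 arrays, background-corrected, vst-transformed and rsn-normalized. Differential expression versus DMSO by moderated paired t-test (p < 0.05, |log2 fold change| > 0.5).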
# [4] = system: HUVEC; assay: Effect on CXCL16 gene expression in serum-starved HUVEC after 6 hrs by microarray analysis relative to control; in short: as §2
# [5] = system: HUVEC; assay: Effect on CYP26B1 gene expression in serum-starved HUVEC after 6 hrs by microarray analysis relative to control; in short: as §1
# [6] = system: HUVEC; assay: Effect on RNU1-28P gene expression in serum-starved HUVEC after 6 hrs by microarray analysis relative to control
structure (smiles),measurement,setting,value
COc1ccc(Cn2nc(-c3ccccc3)c3cc(Cl)nc(N4CCNCC4)c32)cc1,log2FC,[1],0.2477
COc1ccc(Cn2nc(-c3ccccc3)c3cc(Nc4ccc(N5CCN(C)CC5)cc4)nc(N4CCN(C)CC4)c32)cc1,log2FC,[2],0.1139
same,fold change (FC),[3],-0.6899
same,fold change (FC),[4],0.5236
same,log2FC,[5],-0.3941
same,log2FC,[6],-0.7994
